Legend:
Rattus norvegicus [1] = experiment: Distribution of radioactivity was measured in blood tissue of unfasted Fischer 344 rats administered intravenously after 15 minutes (radiolabeled with [125I]-; assay type: ADME, organism-based; settings: in vivo, iv, 0.25 h
Outline: (§1)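 Female Fischer 344 rats, 10–12 weeks old (170–200 g), with food and water ad libitum, five per time point. The radioiodinated fatty acid was dissolved in ethanol, added to 6% BSA at ~40 °C (final 10% ethanol), filtered, and injected into a lateral tail vein (0.5 mL) under ether anesthesia. Blood was taken by cardiac puncture; organs were rinsed, blotted, weighed and gamma-counted against injectate standards. Output is % injected dose/g.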

Rattus norvegicus [2] = experiment: Distribution of radioactivity was measured in blood tissue of unfasted Fischer 344 rats administered intravenously after 2 minutes (radiolabeled with [125I]-; assay type: ADME, organism-based; settings: in vivo, iv; outline: as §1
Rattus norvegicus [3] = experiment: Distribution of radioactivity was measured in blood tissue of unfasted Fischer 344 rats administered intravenously after 30 minutes (radiolabeled with [125I]-; assay type: ADME, organism-based; settings: in vivo, iv, 0.5 h; outline: as §1
Rattus norvegicus [4] = experiment: Distribution of radioactivity was measured in blood tissue of unfasted Fischer 344 rats administered intravenously after 5 minutes (radiolabeled with [125I]-; assay type: ADME, organism-based; settings: in vivo, iv; outline: as §1
Rattus norvegicus [5] = experiment: Distribution of radioactivity was measured in blood tissue of unfasted Fischer 344 rats administered intravenously after 60 minutes (radiolabeled with [125I]-; assay type: ADME, organism-based; settings: in vivo, iv, 1 h; outline: as §1
Rattus norvegicus [6] = experiment: Distribution of radioactivity was measured in heart tissue of unfasted Fischer 344 rats administered intravenously after 15 minutes (radiolabeled with [125I]-; assay type: ADME, organism-based; settings: in vivo, iv, 0.25 h; outline: as §1
Rattus norvegicus [7] = experiment: Distribution of radioactivity was measured in heart tissue of unfasted Fischer 344 rats administered intravenously after 2 minutes (radiolabeled with [125I]-; assay type: ADME, organism-based; settings: in vivo, iv; outline: as §1
Rattus norvegicus [8] = experiment: Distribution of radioactivity was measured in heart tissue of unfasted Fischer 344 rats administered intravenously after 30 minutes (radiolabeled with [125I]-; assay type: ADME, organism-based; settings: in vivo, iv, 0.5 h; outline: as §1
Rattus norvegicus [9] = experiment: Distribution of radioactivity was measured in heart tissue of unfasted Fischer 344 rats administered intravenously after 60 minutes (radiolabeled with [125I]-; assay type: ADME, organism-based; settings: in vivo, iv, 1 h; outline: as §1
Rattus norvegicus [10] = experiment: Distribution of radioactivity was measured in kidney tissue of unfasted Fischer 344 rats administered intravenously after 15 minutes (radiolabeled with [125I]-; assay type: ADME, organism-based; settings: in vivo, iv, 0.25 h; outline: as §1
Rattus norvegicus [11] = experiment: Distribution of radioactivity was measured in thyroid tissue of unfasted Fischer 344 rats administered intravenously after 15 minutes (radiolabeled with [125I]-; assay type: ADME, organism-based, Thyroid gland; settings: in vivo, iv, 0.25 h; outline: as §1
Rattus norvegicus [12] = experiment: Distribution of radioactivity was measured in thyroid tissue of unfasted Fischer 344 rats administered intravenously after 2 minutes (radiolabeled with [125I]-; assay type: ADME, organism-based, Thyroid gland; settings: in vivo, iv; outline: as §1
Rattus norvegicus [13] = experiment: Distribution of radioactivity was measured in thyroid tissue of unfasted Fischer 344 rats administered intravenously after 30 minutes (radiolabeled with [125I]-; assay type: ADME, organism-based, Thyroid gland; settings: in vivo, iv, 0.5 h; outline: as §1
Rattus norvegicus [14] = experiment: Distribution of radioactivity was measured in thyroid tissue of unfasted Fischer 344 rats administered intravenously after 5 minutes (radiolabeled with [125I]-; assay type: ADME, organism-based, Thyroid gland; settings: in vivo, iv; outline: as §1
Rattus norvegicus [15] = experiment: Distribution of radioactivity was measured in thyroid tissue of unfasted Fischer 344 rats administered intravenously after 60 minutes (radiolabeled with [125I]-; assay type: ADME, organism-based, Thyroid gland; settings: in vivo, iv, 1 h
Outline: (§2)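 Female Fischer 344 rats (10-12 weeks, 170-200 g), fed ad libitum before and during the experiment, five per time point. The radioiodinated fatty acid was dissolved in 0.5 mL absolute ethanol, added dropwise to stirred 6% BSA at ~40 °C (final ethanol 10%), filtered at 0.22 µm, and injected in 0.5 mL into a lateral tail vein under ether anesthesia.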

Rattus norvegicus [16] = experiment: Mean heart/blood tissue of unfasted Fischer 344 rats administered intravenous after 2 minutes (radiolabeled with [125I]-; assay type: ADME, organism-based; settings: in vivo; outline: as §2
Rattus norvegicus [17] = experiment: Mean heart/blood tissue of unfasted Fischer 344 rats administered intravenous after 30 minutes (radiolabeled with [125I]-; assay type: ADME, organism-based; settings: in vivo, 0.5 h; outline: as §2
Rattus norvegicus [18] = experiment: Mean heart/blood tissue of unfasted Fischer 344 rats administered intravenous after 5 minutes (radiolabeled with [125I]-; assay type: ADME, organism-based; settings: in vivo; outline: as §2
Rattus norvegicus [19] = experiment: Mean heart/blood tissue of unfasted Fischer 344 rats administered intravenous after 60 minutes (radiolabeled with [125I]-; assay type: ADME, organism-based; settings: other tissue, 1 h; outline: as §2
Rattus norvegicus [20] = experiment: Distribution of radioactivity was measured in kidney tissue of unfasted Fischer 344 rats administered intravenously after 2 minutes (radiolabeled with [125I]-; assay type: ADME, organism-based; settings: in vivo, iv; outline: as §1
Rattus norvegicus [21] = experiment: Distribution of radioactivity was measured in kidney tissue of unfasted Fischer 344 rats administered intravenously after 30 minutes (radiolabeled with [125I]-; assay type: ADME, organism-based; settings: in vivo, iv, 0.5 h; outline: as §1
Rattus norvegicus [22] = experiment: Distribution of radioactivity was measured in kidney tissue of unfasted Fischer 344 rats administered intravenously after 5 minutes (radiolabeled with [125I]-; assay type: ADME, organism-based; settings: in vivo, iv; outline: as §1
Rattus norvegicus [23] = experiment: Distribution of radioactivity was measured in kidney tissue of unfasted Fischer 344 rats administered intravenously after 60 minutes (radiolabeled with [125I]-; assay type: ADME, organism-based; settings: in vivo, iv, 1 h; outline: as §1
Rattus norvegicus [24] = experiment: Distribution of radioactivity was measured in liver tissue of unfasted Fischer 344 rats administered intravenously after 15 minutes (radiolabeled with [125I]-; assay type: ADME, organism-based; settings: in vivo, iv, 0.25 h; outline: as §1
Rattus norvegicus [25] = experiment: Distribution of radioactivity was measured in liver tissue of unfasted Fischer 344 rats administered intravenously after 2 minutes (radiolabeled with [125I]-; assay type: ADME, organism-based; settings: in vivo, iv; outline: as §1
Rattus norvegicus [26] = experiment: Distribution of radioactivity was measured in liver tissue of unfasted Fischer 344 rats administered intravenously after 30 minutes (radiolabeled with [125I]-; assay type: ADME, organism-based; settings: in vivo, iv, 0.5 h; outline: as §1
Rattus norvegicus [27] = experiment: Distribution of radioactivity was measured in liver tissue of unfasted Fischer 344 rats administered intravenously after 5 minutes (radiolabeled with [125I]-; assay type: ADME, organism-based; settings: in vivo, iv; outline: as §1
Rattus norvegicus [28] = experiment: Distribution of radioactivity was measured in liver tissue of unfasted Fischer 344 rats administered intravenously after 60 minutes (radiolabeled with [125I]-; assay type: ADME, organism-based; settings: in vivo, iv, 1 h; outline: as §1
Rattus norvegicus [29] = experiment: Distribution of radioactivity was measured in lung tissue of unfasted Fischer 344 rats administered intravenously after 15 minutes (radiolabeled with [125I]-; assay type: ADME, organism-based; settings: in vivo, iv, 0.25 h; outline: as §1
Rattus norvegicus [30] = experiment: Distribution of radioactivity was measured in lung tissue of unfasted Fischer 344 rats administered intravenously after 2 minutes (radiolabeled with [125I]-; assay type: ADME, organism-based; settings: in vivo, iv; outline: as §1
Rattus norvegicus [31] = experiment: Distribution of radioactivity was measured in lung tissue of unfasted Fischer 344 rats administered intravenously after 30 minutes (radiolabeled with [125I]-; assay type: ADME, organism-based; settings: in vivo, iv, 0.5 h; outline: as §1
Rattus norvegicus [32] = experiment: Distribution of radioactivity was measured in lung tissue of unfasted Fischer 344 rats administered intravenously after 5 minutes (radiolabeled with [125I]-; assay type: ADME, organism-based; settings: in vivo, iv; outline: as §1
Rattus norvegicus [33] = experiment: Distribution of radioactivity was measured in lung tissue of unfasted Fischer 344 rats administered intravenously after 60 minutes (radiolabeled with [125I]-; assay type: ADME, organism-based; settings: in vivo, iv, 1 h; outline: as §1
Rattus norvegicus [34] = species: Rattus norvegicus; experiment: Specific activity was determined with radioiodinated iodine-125; assay type: functional
Rattus norvegicus [35] = experiment: Distribution of radioactivity was measured in heart tissue of unfasted Fischer 344 rats administered intravenously after 5 minutes (radiolabeled with [125I]-; assay type: ADME, organism-based; settings: in vivo, iv; outline: as §1
Rattus norvegicus [36] = experiment: Mean heart/blood tissue of unfasted Fischer 344 rats administered intravenous after 15 minutes (radiolabeled with [125I]-; assay type: ADME, organism-based; settings: in vivo, 0.25 h; outline: as §2
Rattus norvegicus [37] = species: Rattus norvegicus; experiment: Specific activity was determined with radioiodinated iodine-123; assay type: functional

## O=C(O)CCCCCCCCCCCCCCCC/C=C/I
Rattus norvegicus [1]
  Distribution: 0.35%
Rattus norvegicus [2]
  Distribution: 0.45%
Rattus norvegicus [3]
  Distribution: 0.51%
Rattus norvegicus [4]
  Distribution: 0.3%
Rattus norvegicus [5]
  Distribution: 0.31%
Rattus norvegicus [6]
  Distribution: 3%
Rattus norvegicus [7]
  Distribution: 4.44%
Rattus norvegicus [8]
  Distribution: 3.79%
Rattus norvegicus [9]
  Distribution: 3.4%
Rattus norvegicus [10]
  Distribution: 0.73%
Rattus norvegicus [11]
  Distribution: 15.7%
Rattus norvegicus [12]
  Distribution: 7.91%
Rattus norvegicus [13]
  Distribution: 21.9%
Rattus norvegicus [14]
  Distribution: 8.73%
Rattus norvegicus [15]
  Distribution: 43.5%
Rattus norvegicus [16]
  Distribution: 9.9%
Rattus norvegicus [17]
  Distribution: 7.4%
Rattus norvegicus [18]
  Distribution: 12.4%
Rattus norvegicus [19]
  Distribution: 10.9%
Rattus norvegicus [20]
  Distribution: 0.85%
Rattus norvegicus [21]
  Distribution: 0.76%
Rattus norvegicus [22]
  Distribution: 0.82%
Rattus norvegicus [23]
  Distribution: 0.67%
Rattus norvegicus [24]
  Distribution: 5.88%
Rattus norvegicus [25]
  Distribution: 6.91%
Rattus norvegicus [26]
  Distribution: 5.72%
Rattus norvegicus [27]
  Distribution: 6.45%
Rattus norvegicus [28]
  Distribution: 3.79%
Rattus norvegicus [29]
  Distribution: 0.92%
Rattus norvegicus [30]
  Distribution: 1.16%
Rattus norvegicus [31]
  Distribution: 1%
Rattus norvegicus [32]
  Distribution: 0.97%
Rattus norvegicus [33]
  Distribution: 0.86%
Rattus norvegicus [34]
  Specific activity: 1.77 Ci mM-1
Rattus norvegicus [35]
  Distribution: 3.72%
Rattus norvegicus [36]
  Distribution: 8.6%
Rattus norvegicus [37]
  Specific activity: 2.21 Ci mM-1

## CC(CCCCCCCCCCCCCC/C=C/I)CC(=O)O (centres undefined)
Rattus norvegicus [1]
  Distribution: 0.41%
Rattus norvegicus [2]
  Distribution: 1.05%
Rattus norvegicus [3]
  Distribution: 0.59%
Rattus norvegicus [4]
  Distribution: 0.67%
Rattus norvegicus [5]
  Distribution: 0.37%
Rattus norvegicus [6]
  Distribution: 3.47%
Rattus norvegicus [7]
  Distribution: 3.93%
Rattus norvegicus [8]
  Distribution: 4.12%
Rattus norvegicus [9]
  Distribution: 3.08%
Rattus norvegicus [10]
  Distribution: 0.66%
Rattus norvegicus [11]
  Distribution: 16.9%
Rattus norvegicus [12]
  Distribution: 7.21%
Rattus norvegicus [13]
  Distribution: 29.4%
Rattus norvegicus [14]
  Distribution: 9.49%
Rattus norvegicus [15]
  Distribution: 65.4%
Rattus norvegicus [16]
  Distribution: 3.7%
Rattus norvegicus [17]
  Distribution: 6.9%
Rattus norvegicus [18]
  Distribution: 5.6%
Rattus norvegicus [19]
  Distribution: 8.3%
Rattus norvegicus [20]
  Distribution: 0.95%
Rattus norvegicus [21]
  Distribution: 0.71%
Rattus norvegicus [22]
  Distribution: 0.92%
Rattus norvegicus [23]
  Distribution: 0.67%
Rattus norvegicus [24]
  Distribution: 8.44%
Rattus norvegicus [25]
  Distribution: 8.32%
Rattus norvegicus [26]
  Distribution: 5.97%
Rattus norvegicus [27]
  Distribution: 7.81%
Rattus norvegicus [28]
  Distribution: 4.73%
Rattus norvegicus [29]
  Distribution: 0.83%
Rattus norvegicus [30]
  Distribution: 1.42%
Rattus norvegicus [31]
  Distribution: 0.89%
Rattus norvegicus [32]
  Distribution: 1.18%
Rattus norvegicus [33]
  Distribution: 0.73%
Rattus norvegicus [34]
  Specific activity: 7.08 Ci mM-1
Rattus norvegicus [35]
  Distribution: 3.74%
Rattus norvegicus [36]
  Distribution: 7.4%
Rattus norvegicus [37]
  Specific activity: 4.98 Ci mM-1

— ChEMBL document CHEMBL1123146, “Design, synthesis, and evaluation of omega-iodovinyl- and omega-iodoalkyl-substituted methyl-branched long-chain fatty acids” (J Med Chem, 1985)
